Published values gathered from unrelated publications.
Compare with care: the assays were run in different laboratories.
Target: Calcium/calmodulin-dependent protein kinase type 1B (PNCK, Homo sapiens, UniProt Q6P2M8)

| SMILES | test | setting | endpoint | value |
| --- | --- | --- | --- | --- |
| CN(CCCC(F)(F)F)c1nccc(-c2cnn3ncccc23)n1 | binding | 1 µM | remaining binding | 100% |
| COc1cc(Cl)c(C(=O)N[C@@H](CN[C@H]2CC[C@@H](N)CC2)Cc2ccc(C#N)cc2)cc1-c1ccc(CN[C@H](C)c2ccc(C)cc2)o1 | enzyme activity, inhibitor | 1 µM | remaining activity | 98% |
| Nc1ncnc2occ(-c3ccc(NC(=O)Nc4cc(C(F)(F)F)ccc4F)cc3)c12 | cell-free assay | 20 µM | remaining signal | 0.5% |
| Cc1ccc(C(=O)Nc2ccc(CN3CCN(C)CC3)c(C(F)(F)F)c2)cc1C#Cc1cnc2cccnn12 | cell-free assay | 23.5 nM | remaining signal | 89% |
| CN([C@@H]1CCc2c(CC(=O)O)c3ccccc3n2C1)S(=O)(=O)c1ccc(F)cc1 | cell-free assay, competition with immobilised ligand | 1 µM | remaining binding | 87% |
| CC(C)(O)[C@H]1CC[C@H](Nc2ccc3ncc(-c4cccc(C(F)(F)F)c4)n3n2)CC1 | enzyme activity, inhibitor | 1 µM | remaining activity | 100% |
| CCc1ccccc1C(=O)Nc1n[nH]c2c(C)c(F)c(C3C(C#N)=C(C)N(C)C(C)=C3C#N)cc12 | cell-free assay, competition with immobilised ligand | 1 µM | remaining binding | 100% |
| O=C(Nc1cnn(-c2csc(C(=O)NC3COC3)c2)c1)Nc1ccccc1Cl | enzyme activity, inhibitor | 5 µM | remaining activity | 92.1% |
| N#CCCc1ccc2c(c1)-c1[nH]c3ccc([N+](=O)[O-])cc3c1CC(=O)N2 | cell-free assay | 0.5 µM | remaining signal | 107% |
| Cc1sc(C(=O)NC2COC2)cc1-n1cc(NC(=O)Nc2c(F)cccc2Cl)cn1 | enzyme activity, inhibitor | 10 µM | remaining activity | 74.1% |
| CN1CC(Oc2cnc(C#N)cc2-c2ccn3nc(NC(=O)C4CC4)cc3c2)C1 | enzyme activity, inhibitor | 1 µM | inhibition | -21% |
